The results in this text go back to ChEMBL document CHEMBL4130397, “Tulongicin, an Antibacterial Tri-Indole Alkaloid from a Deep-Water Topsentia sp. Sponge” (J Nat Prod, 2017).

Converted amounts (≈) assume the structure as drawn.

One experiment concerns Staphylococcus aureus. Kind of experiment: Antibacterial activity against Staphylococcus aureus ATCC 29213 by CLSI method. In kind it is functional. The procedure, abridged:
(§1)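 Broth MIC per CLSI guidelines against ATCC strains; each compound tested in duplicate in at least two independent experiments; top concentration tested 100 μg/mL.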

The next experiment deals with Escherichia coli. As to the kind of experiment: Antibacterial activity against Escherichia coli ATCC 25922 by CLSI method. In kind it is functional. The essentials:
as §1

Experiment [1] concerns Human immunodeficiency virus 1. Kind of experiment: Antiviral activity against ENV pseudotyped CCR5-tropic HIV1 isolate YU2 infected in human TZM-bl cells after 24 hrs by luciferase reporter gene assay. The settings on record: Human immunodeficiency virus 1, isolate YU2, TZM-bl. In kind it is functional, organism-based.
For experiment [2], the system named is Human immunodeficiency virus 1. Kind of experiment: Antiviral activity against ENV pseudotyped CXCR4-tropic HIV1 HxB2 infected in human TZM-bl cells after 24 hrs by luciferase reporter gene assay. Conditions: Human immunodeficiency virus 1, M:B_HXB2R. In kind it is functional, organism-based.
In another experiment the test system is BSC-1. Kind of experiment: Cytotoxicity against African green monkey BSC1 cells. In kind it is cell-based. The settings on record: Chlorocebus aethiops.
The next experiment concerns HCT-116. As to the kind of experiment: Cytotoxicity against human HCT116 cells. In kind it is cell-based.

On to `Brc1ccc2c(C(C3=NC[C@H](c4c[nH]c5cc(Br)ccc45)N3)c3c[nH]c4cc(Br)ccc34)c[nH]c2c1`, for which the MIC in the experiment with Staphylococcus aureus was 1.2 µg/mL (≈ 1.8 µM); with Escherichia coli, greater than 100 µg/mL. Besides, the IC50 in experiment [1] was 3.9 µM; in experiment [2] it was 2.7 µM; in the experiment on BSC-1, 46 µM; in the experiment on HCT-116 it was 10 µM.
As to `Cc1onc(-c2ccccc2)c1C(=O)N[C@@H]1C(=O)N2[C@@H]1SC(C)(C)[C@@H]2C(=O)O` [OXACILLIN], in the experiment with Staphylococcus aureus, inhibition of growth (MIC) required 0.25 µg/mL (≈ 0.623 µM).
With `O=C(C1=NC[C@H](c2c[nH]c3cc(Br)ccc23)N1)c1c[nH]c2cc(Br)ccc12`, the MIC against Staphylococcus aureus is 1.1 µg/mL (≈ 2.26 µM); against Escherichia coli, greater than 100 µg/mL. Besides, the IC50 stood at 9.5 µM in experiment [1], 12 µM in experiment [2], 31 µM with BSC-1 and 27 µM in the experiment with HCT-116.
As to `O[C@H](C1=NC[C@H](c2c[nH]c3cc(Br)ccc23)N1)c1c[nH]c2cc(Br)ccc12`, the MIC is 3.7 µg/mL (≈ 7.58 µM) against Staphylococcus aureus and 100 µg/mL (≈ 205 µM) in the experiment with Escherichia coli. In addition, the IC50 turned out to be 3.5 µM in experiment [1], 4.5 µM in experiment [2], 93 µM with BSC-1 and 16 µM in the experiment with HCT-116.
GENTAMICIN had an MIC against Escherichia coli of 1 µg/mL.

In general, MIC refers to the lowest concentration that inhibits growth of the organism. A word on the IC50: it is the concentration at which inhibition is half-maximal.
